Test results: ChEMBL document CHEMBL1833848, “New betulinic acid derivatives as potent proteasome inhibitors” (Bioorg Med Chem Lett, 2011)
The source made the active and inactive calls. No cut-off for these calls is given here. Where a SMILES comes first, the peptide text is derived from it.

Columns and labels:
[1] = species: Homo sapiens; test: Ratio of lactacystin IC50 to compound IC50 for human 20S proteasome
[2] = species: Homo sapiens; test: Ratio of LLM-F IC50 to compound IC50 for human 20S proteasome
[3] = Inhibition of human 20S proteasome chymotrypsin-like activity using Suc-Leu-Leu-Val-Tyr-AMC fluorogenic substrate by fluorimetry
In short: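 IC50 values are the averages of three independent experiments.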

[4] = tested on: Human immunodeficiency virus 1; test: Antiviral activity against drug-resistant HIV1 isolate; format: functional, organism-based
[5] = tested on: Human immunodeficiency virus 1; test: Antiviral activity against HIV1; format: functional, organism-based
[6] = species: Homo sapiens; test: Inhibition of human 20S proteasome caspase-like activity using (Z)-LLE-bNA fluorogenic substrate by fluorimetry
[7] = Inhibition of human 20S proteasome trypsin-like activity using Bz-VGR-AMC fluorogenic substrate by fluorimetry
[8] = species: Homo sapiens; test: Ratio of bevirimat IC50 to compound IC50 for human 20S proteasome

## C=C(COCCc1ccc(Cl)cc1)[C@@H]1CC[C@]2(C(=O)N[C@@H](CC(C)C)C(=O)O)CC[C@]3(C)[C@H](CC[C@H]4C3(C)CC[C@H]3C(C)(C)[C@@H](O)CC[C@@]34C)[C@@H]12 (single isomer, unassigned)
[1]
  Ratio IC50: 3
[2]
  Ratio IC50: 3
[3]
  IC50: 1.8 µM

## C=C(C)[C@@H]1CC[C@]2(C(=O)O)CC[C@]3(C)[C@H](CC[C@H]4C3(C)CC[C@H]3C(C)(C)[C@@H](OC(=O)c5ccc(Br)cc5)CC[C@@]34C)[C@@H]12 (single isomer, unassigned)
[3]
  IC50: > 40 µM

## C=C(COCCc1ccc(OC)cc1)[C@@H]1CC[C@]2(C(=O)N[C@@H](CC(C)C)C(=O)O)CC[C@]3(C)[C@H](CC[C@H]4C3(C)CC[C@H]3C(C)(C)[C@@H](O)CC[C@@]34C)[C@@H]12 (single isomer, unassigned)
[3]
  IC50: 3.34 µM

## C=C(C)[C@@H]1CC[C@]2(C(=O)O)CC[C@]3(C)[C@H](CC[C@@H]4[C@@]5(C)CC[C@H](OC(=O)CC(C)(C)C(=O)O)C(C)(C)[C@@H]5CC[C@]43C)[C@@H]12 [BEVIRIMAT]
[4]
  EC50: < 0.01 µM
[5]
  EC50: < 0.01 µM
[6]
  inhibition: inactive
[7]
  IC50: 26.3 µM
[3]
  IC50: 9.2 µM

## C=C(C)[C@@H]1CC[C@]2(C(=O)O)CC[C@]3(C)[C@H](CC[C@H]4C3(C)CC[C@H]3C(C)(C)[C@@H](OC(=O)COCC(=O)O)CC[C@@]34C)[C@@H]12 (single isomer, unassigned)
[3]
  IC50: > 40 µM

## C=C(COCCc1ccccc1)[C@@H]1CC[C@]2(C(=O)N[C@@H](CC(C)C)C(=O)O)CC[C@]3(C)[C@H](CC[C@H]4C3(C)CC[C@H]3C(C)(C)[C@@H](O)CC[C@@]34C)[C@@H]12 (single isomer, unassigned)
[3]
  IC50: 2.47 µM

## C=C(C)[C@@H]1CC[C@]2(C(=O)O)CC[C@]3(C)[C@H](CC[C@H]4C3(C)CC[C@H]3C(C)(C)[C@@H](OC(=O)c5ccccc5Br)CC[C@@]34C)[C@@H]12 (single isomer, unassigned)
[3]
  IC50: 7.99 µM

## C=C(C)[C@@H]1CC[C@]2(C(=O)O)CC[C@]3(C)[C@H](CC[C@H]4C3(C)CC[C@H]3C(C)(C)[C@@H](OC(=O)c5cc(OC)c(OC)c(OC)c5)CC[C@@]34C)[C@@H]12 (single isomer, unassigned)
[3]
  IC50: > 40 µM

## C=C(CBr)[C@@H]1CC[C@]2(C(=O)N[C@@H](CC(C)C)C(=O)O)CC[C@]3(C)[C@H](CC[C@H]4C3(C)CC[C@H]3C(C)(C)[C@@H](O)CC[C@@]34C)[C@@H]12 (single isomer, unassigned)
[3]
  IC50: 5.85 µM

## C=C(COCCC)[C@@H]1CC[C@]2(C(=O)N[C@@H](CC(C)C)C(=O)O)CC[C@]3(C)[C@H](CC[C@H]4C3(C)CC[C@H]3C(C)(C)[C@@H](O)CC[C@@]34C)[C@@H]12 (single isomer, unassigned)
[3]
  IC50: 3.67 µM

## C=C(C)[C@@H]1CC[C@]2(C(=O)O)CC[C@]3(C)[C@H](CC[C@H]4C3(C)CC[C@H]3C(C)(C)[C@@H](OC(=O)c5ccc6c(c5)OCO6)CC[C@@]34C)[C@@H]12 (single isomer, unassigned)
[3]
  IC50: > 40 µM

## CSCC[C@@H](C=O)NC(=O)[C@H](CC(C)C)NC(=O)[C@H](CC(C)C)NC(C)=O (Ac-Leu-Leu-Met-aldehyde)
[3]
  IC50: 5.25 µM

## C=C(C)[C@@H]1CC[C@]2(C(=O)O)CC[C@]3(C)[C@H](CC[C@H]4C3(C)CC[C@H]3C(C)(C)[C@@H](OC(=O)C5CC=CCC5C(=O)O)CC[C@@]34C)[C@@H]12 (single isomer, unassigned)
[3]
  IC50: 2.96 µM

## C=C(C)[C@@H]1CC[C@]2(C(=O)O)CC[C@]3(C)[C@H](CC[C@H]4C3(C)CC[C@H]3C(C)(C)[C@@H](OC(=O)Cc5cccc(CC(=O)O)c5)CC[C@@]34C)[C@@H]12 (single isomer, unassigned)
[1]
  Ratio IC50: 4
[8]
  Ratio IC50: 6
[2]
  Ratio IC50: 4
[3]
  IC50: 1.42 µM

## C=C(C)[C@@H]1CC[C@]2(C(=O)O)CC[C@]3(C)[C@H](CC[C@H]4C3(C)CC[C@H]3C(C)(C)[C@@H](OC(=O)c5ccccc5)CC[C@@]34C)[C@@H]12 (single isomer, unassigned)
[3]
  IC50: 11.1 µM

## C=C(C)[C@@H]1CC[C@]2(C(=O)N[C@@H](CC(C)C)C(=O)O)CC[C@]3(C)[C@H](CC[C@H]4C3(C)CC[C@H]3C(C)(C)[C@@H](O)CC[C@@]34C)[C@@H]12 (single isomer, unassigned)
[3]
  IC50: > 40 µM

## C=C(C)[C@@H]1CC[C@]2(C(=O)O)CC[C@]3(C)[C@H](CC[C@H]4C3(C)CC[C@H]3C(C)(C)[C@@H](OC(=O)c5cccc(Br)c5)CC[C@@]34C)[C@@H]12 (single isomer, unassigned)
[3]
  IC50: 7.05 µM

## C=C(COCCN1CCOCC1)[C@@H]1CC[C@]2(C(=O)N[C@@H](CC(C)C)C(=O)O)CC[C@]3(C)[C@H](CC[C@H]4C3(C)CC[C@H]3C(C)(C)[C@@H](O)CC[C@@]34C)[C@@H]12 (single isomer, unassigned)
[3]
  IC50: 3.13 µM

## C=C(C)[C@@H]1CC[C@]2(C(=O)O)CC[C@]3(C)[C@H](CC[C@H]4C3(C)CC[C@H]3C(C)(C)[C@@H](OC(=O)c5cc(OC)c(OC)cc5OC)CC[C@@]34C)[C@@H]12 (single isomer, unassigned)
[3]
  IC50: 10.9 µM

## C=C(C)[C@@H]1CC[C@]2(C(=O)NCCCCCCCC(=O)N[C@@H](CC(C)C)[C@H](O)CC(=O)O)CC[C@]3(C)[C@H](CC[C@H]4C3(C)CC[C@H]3C(C)(C)[C@@H](O)CC[C@@]34C)[C@@H]12 (single isomer, unassigned)
[3]
  IC50: > 40 µM

## C=C(COCCc1ccc(F)cc1)[C@@H]1CC[C@]2(C(=O)N[C@@H](CC(C)C)C(=O)O)CC[C@]3(C)[C@H](CC[C@H]4C3(C)CC[C@H]3C(C)(C)[C@@H](O)CC[C@@]34C)[C@@H]12 (single isomer, unassigned)
[3]
  IC50: 2.4 µM

## C=C(C)[C@@H]1CC[C@]2(C(=O)O)CC[C@]3(C)[C@H](CC[C@H]4C3(C)CC[C@H]3C(C)(C)[C@@H](OC(=O)c5ccc(OC)c(OC)c5)CC[C@@]34C)[C@@H]12 (single isomer, unassigned)
[3]
  IC50: > 40 µM

## C=C(COCCc1ccc(Br)cc1)[C@@H]1CC[C@]2(C(=O)N[C@@H](CC(C)C)C(=O)O)CC[C@]3(C)[C@H](CC[C@H]4C3(C)CC[C@H]3C(C)(C)[C@@H](O)CC[C@@]34C)[C@@H]12 (single isomer, unassigned)
[1]
  Ratio IC50: 3
[2]
  Ratio IC50: 3
[3]
  IC50: 1.56 µM

## C=C(COCC)[C@@H]1CC[C@]2(C(=O)N[C@@H](CC(C)C)C(=O)O)CC[C@]3(C)[C@H](CC[C@H]4C3(C)CC[C@H]3C(C)(C)[C@@H](O)CC[C@@]34C)[C@@H]12 (single isomer, unassigned)
[3]
  IC50: 13.2 µM
